Reference: ChEMBL document CHEMBL2331240, “Focused library development of 2-phenylacrylamides as broad spectrum cytotoxic agents” (2013)
Activity calls are given as the source filed them. The rule behind the calls is not given here.

Assays:
SJ-G2 = experiment: Cytotoxicity against human SJ-G2 cells assessed as growth inhibition at 25 uM measured after 72 hrs by MTT assay; type: functional, cell-based
How it was run: (§1)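 Log-phase cells were plated in duplicate at 2500–4000 cells/well in DMEM with 10% FBS, glutamine and antibiotics, at 37 °C under 5% CO2. Drug was added 24 h after plating from a 40 mM DMSO stock, to a final 25 μM. After 72 h exposure, MTT was read at 540 nm and % growth inhibition was calculated, with 100% meaning total growth inhibition.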

MIA = experiment: Cytotoxicity against human MIA cells assessed as growth inhibition at 25 uM measured after 72 hrs by MTT assay; type: functional; how it was run: as §1
BE(2)-C = experiment: Cytotoxicity against human BE(2)-C cells assessed as growth inhibition at 25 uM measured after 72 hrs by MTT assay; type: functional; how it was run: as §1
A-431 = experiment: Cytotoxicity against human A431 cells assessed as growth inhibition at 25 uM measured after 72 hrs by MTT assay; type: functional, cell-based; how it was run: as §1
DU-145 = experiment: Cytotoxicity against human DU145 cells assessed as growth inhibition at 25 uM measured after 72 hrs by MTT assay; type: functional, cell-based; how it was run: as §1
A2780 = experiment: Cytotoxicity against human A2780 cells assessed as growth inhibition at 25 uM measured after 72 hrs by MTT assay; type: functional; how it was run: as §1
NCI-H460 = experiment: Cytotoxicity against human H460 cells assessed as growth inhibition at 25 uM measured after 72 hrs by MTT assay; type: functional, cell-based; how it was run: as §1
SW480 = experiment: Cytotoxicity against human SW480 cells assessed as growth inhibition at 25 uM measured after 72 hrs by MTT assay; type: functional; how it was run: as §1
MCF7 = experiment: Cytotoxicity against human MCF7 cells assessed as growth inhibition at 25 uM measured after 72 hrs by MTT assay; type: functional; how it was run: as §1
HT-29 = experiment: Cytotoxicity against human HT-29 cells assessed as growth inhibition at 25 uM measured after 72 hrs by MTT assay; type: functional, cell-based; how it was run: as §1
SMA = experiment: Cytotoxicity against mouse SMA cells assessed as growth inhibition at 25 uM measured after 72 hrs by MTT assay

Compound	growth inhibition (GI) (SJ-G2)	growth inhibition (GI) (MIA)	growth inhibition (GI) (BE(2)-C)	growth inhibition (GI) (A-431)	growth inhibition (GI) (DU-145)	growth inhibition (GI) (A2780)	growth inhibition (GI) (NCI-H460)	growth inhibition (GI) (SW480)	inhibition of growth at 25 µM (MCF7; MCF7, 72 h, read-out: GI)	growth inhibition (GI) (HT-29)	growth inhibition (GI) (SMA)	growth inhibition (GI) (MCF7)
N#C/C(=C\c1ccc2ccccc2c1)C(=O)c1c[nH]c2ccccc12	inactive	inactive	inactive	inactive	inactive	inactive	inactive	inactive	40%	inactive	inactive	–
COc1ccc(/C=C(\C#N)C(=O)NCc2ccc(OC)cc2)cc1	inactive	inactive	inactive	inactive	inactive	inactive	inactive	inactive	–	inactive	inactive	inactive
COc1ccc(/C=C(\C#N)C(=O)c2ccc[nH]2)cc1	inactive	inactive	inactive	inactive	inactive	inactive	inactive	inactive	–	inactive	inactive	inactive
N#C/C(=C\c1ccc(O)cc1)C(=O)NCc1ccc(Cl)c(Cl)c1	inactive	inactive	inactive	inactive	inactive	inactive	inactive	inactive	–	inactive	inactive	inactive
N#C/C(=C\c1ccc([N+](=O)[O-])cc1)C(=O)c1ccc[nH]1	inactive	inactive	inactive	inactive	inactive	inactive	inactive	inactive	–	inactive	inactive	inactive
N#C/C(=C\c1ccc(O)cc1)C(=O)c1c[nH]c2ccccc12	inactive	inactive	inactive	inactive	inactive	inactive	inactive	inactive	–	inactive	inactive	inactive
N#C/C(=C\c1ccc(Cl)c(Cl)c1)C(=O)c1ccc[nH]1	inactive	inactive	inactive	inactive	inactive	inactive	inactive	inactive	–	inactive	inactive	inactive
Cc1ccc(/C=C(\C#N)C(=O)NCc2ccc(Cl)c(Cl)c2)cc1	inactive	inactive	inactive	inactive	inactive	inactive	inactive	inactive	–	inactive	inactive	inactive
Cc1ccc(/C=C(\C#N)C(=O)c2c[nH]c3ccccc23)cc1	inactive	inactive	inactive	inactive	inactive	inactive	inactive	inactive	–	inactive	inactive	inactive
N#C/C(=C\c1ccc2ccccc2c1)C(=O)c1ccc[nH]1	inactive	inactive	inactive	inactive	inactive	inactive	inactive	inactive	–	inactive	inactive	inactive
COc1ccc(CNC(=O)/C(C#N)=C/c2ccc(O)cc2)cc1	inactive	inactive	inactive	inactive	inactive	inactive	inactive	inactive	–	inactive	inactive	inactive
N#C/C(=C\c1ccc(C(F)(F)F)cc1)C(=O)c1ccc[nH]1	inactive	inactive	inactive	inactive	inactive	inactive	inactive	inactive	–	inactive	inactive	inactive
COc1ccc(/C=C(\C#N)C(=O)c2c[nH]c3ccccc23)cc1	inactive	inactive	inactive	inactive	inactive	inactive	inactive	inactive	–	inactive	inactive	inactive
N#C/C(=C\c1ccc(C(F)(F)F)cc1)C(=O)c1c[nH]c2ccccc12	inactive	inactive	inactive	inactive	inactive	inactive	inactive	inactive	–	inactive	inactive	inactive
Cc1ccc(/C=C(\C#N)C(=O)c2ccc[nH]2)cc1	inactive	inactive	inactive	inactive	inactive	inactive	inactive	inactive	–	inactive	inactive	inactive
